Measurements from ChEMBL document CHEMBL5705892, “MK-2206, an allosteric Akt inhibitor, enhances antitumor efficacy by standard chemotherapeutic agents or molecular targeted drugs in vitro and in vivo” (Mol Cancer Ther, 2010).
Active and inactive are the calls of the source. The rule behind the calls is not given here.

How the values were obtained:
[1] = test system: A2780; assay: Cell cycle arrest in human A2780 cells assessed as increase in accumulation of cells at sub-G1 phase measured after 72 hrs in presence of 5-FU by propidium iodide staining based flow cytometry; type: functional
[2] = test system: NCI-H358; assay: Synergistic antiproliferative activity against human NCI-H358 cells assessed as combination index at ED75 measured after 72 hrs in presence of erlotinib by celltiter-glo assay; type: functional
[3] = target: RAC-alpha serine/threonine-protein kinase (Homo sapiens) (UniProt P31749); assay: Inhibition of AKT in human A-431 cells assessed as reduction in GSK3alpha/beta phosphorylation at S21/S9 residues at 5 umol/L measured after 5 hrs in presence of erlotinib by Western blot analysis; type: cell-based; conditions: dose 5.0 µmol/L
Sequence of RAC-alpha serine/threonine-protein kinase (Homo sapiens) (P31749 whole entry): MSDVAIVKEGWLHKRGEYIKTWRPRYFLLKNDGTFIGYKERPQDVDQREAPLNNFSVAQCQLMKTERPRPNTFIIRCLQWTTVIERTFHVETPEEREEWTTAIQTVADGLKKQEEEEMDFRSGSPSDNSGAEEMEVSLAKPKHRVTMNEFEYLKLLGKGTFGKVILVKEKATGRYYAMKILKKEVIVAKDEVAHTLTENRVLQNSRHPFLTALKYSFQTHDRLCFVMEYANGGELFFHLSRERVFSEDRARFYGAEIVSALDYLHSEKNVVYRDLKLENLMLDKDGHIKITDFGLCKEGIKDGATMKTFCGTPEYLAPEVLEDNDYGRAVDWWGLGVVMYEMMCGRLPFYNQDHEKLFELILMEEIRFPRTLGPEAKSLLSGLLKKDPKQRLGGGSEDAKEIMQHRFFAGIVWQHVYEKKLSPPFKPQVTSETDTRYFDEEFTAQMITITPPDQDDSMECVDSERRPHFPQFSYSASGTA
Outline: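 Cells were lysed in Tris-HCl pH 7.5, 150 mM NaCl, 1% Triton X-100 with protease and phosphatase inhibitors. Lysates were run on SDS-PAGE, transferred to nitrocellulose and probed with phospho-specific antibodies.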

[4] = test system: BT-474; assay: Synergistic antiproliferative activity against human BT-474 cells assessed as combination index at ED90 preincubated for 24 hrs followed by compound washout and subsequent docetaxel addition and measured after 72 hrs by celltiter-glo assay; type: functional
Outline: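 Sequential schedule. Cells were seeded at 2 to 3 × 10³ per well in RPMI 1640 with 10% FBS and dosed 24 h after plating. They were exposed to the Akt inhibitor for 24 h, washed free of it, then given docetaxel for a further 72 h. Fixed concentration ratios spanned each agent's IC₅₀. ATP was read by CellTiter-Glo, and Chou–Talalay CI was calculated at ED50, ED75 and ED90.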

[5] = test system: SK-OV-3; assay: Synergistic antiproliferative activity against human SK-OV-3 cells assessed as combination index at ED90 measured after 72 hrs in presence of lapatinib by celltiter-glo assay; type: functional
[6] = In vivo inhibition of ERK phosphorylation at T202/Y204 residues in human NCI-H292 cells xenografted mouse at 120 mg/kg, po administered as single dose 2 hrs post-erlotinib treatment measured after 12 hrs by Western blot analysis relative to control; type: functional
[7] = test system: MDA-MB-453; assay: Synergistic antiproliferative activity against human MDA-MB-453 cells assessed as combination index at ED50 measured after 72 hrs in presence of docetaxel by celltiter-glo assay; type: functional
Outline: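 Cells grown in RPMI 1640 with 10% heat-inactivated FBS at 37°C, 5% CO₂. Seeded at 2 to 3 × 10³ per well; drugs added 24 h later. […] Viability read as cellular ATP by CellTiter-Glo. CI calculated by Chou–Talalay from median-effect plots at ED50, ED75 and ED90.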

[8] = test system: SK-BR-3; assay: Synergistic antiproliferative activity against human SK-BR-3 cells assessed as combination index at ED50 treated 24 hrs prior to lapatinib and measured after 72 hrs by celltiter-glo assay; type: functional; conditions: time 96 hrs
[9] = test system: NCI-N87; assay: Synergistic antiproliferative activity against human NCI-N87 cells assessed as combination index at ED50 treated 24 hrs prior to lapatinib and measured after 72 hrs by celltiter-glo assay; type: functional; conditions: time 96 hrs
[10] = test system: NCI-H460; assay: Induction of apoptosis in human NCI-H460 cells assessed as fold induction of capsase-3/7 activity measured after 24 to 48 hrs in presence of gemcitabine by caspase-glo 3/7 assay; type: functional; conditions: time 24-48 hrs
[11] = test system: NCI-N87; assay: Synergistic antiproliferative activity against human NCI-N87 cells assessed as combination index at ED90 measured after 72 hrs in presence of lapatinib by celltiter-glo assay; type: functional
[12] = test system: MDA-MB-468; assay: Synergistic antiproliferative activity against lapatinib pretreated human MDA-MB-468 cells assessed as combination index at ED50 measured after 72 hrs by celltiter-glo assay; type: functional
[13] = test system: NCI-H460; assay: Induction of apoptosis in human NCI-H460 cells assessed as fold induction of capsase-3/7 activity measured after 24 to 48 hrs in presence of carboplatin by caspase-glo 3/7 assay; type: functional; conditions: time 24-48 hrs

## Cl.NC1(c2ccc(-c3nc4ccn5c(=O)[nH]nc5c4cc3-c3ccccc3)cc2)CCC1
[1]
  Activity: Dose-Dependent Effect
[2]
  CI75: 0.19
[3]
  inhibition: Active
[4]
  CI90: 1.6
[5]
  CI90: 0.25
[6]
  inhibition in vivo at 120 mg/kg: 53.5%
[7]
  CI50: 1.2
[8]
  CI50: 0.18
[9]
  CI50: 0.18
[10]
  fold change (FC): 1.6
[11]
  CI90: 0.69
[12]
  CI50: 0.18
[13]
  fold change (FC): 1.4
